ChEMBL document CHEMBL1139434, “Highly potent 1-aminocyclohexane-1-carboxylic acid substituted V2 agonists of arginine vasopressin” (J Med Chem, 2004)
Where a SMILES comes first, the peptide text is derived from it. [ ]: non-standard residue; d: D form. The star is where a group is joined. Cyclohexylacetyl(1-SH) = O=C(CC1(S)CCCCC1)*; Ac6c = NC1(C(=O)O)CCCCC1

Columns and labels:
Rattus norvegicus [1] = species: Rattus norvegicus; experiment: (§1) Compound was evaluated for vasopressor activity in phenoxybenzamine-treated male rats; assay type: functional
Procedure, shortened: (§2)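 Pressor response measured in phenoxybenzamine-treated male Wistar rats, with synthetic arginine vasopressin as standard. Dose–response curves built from single administrations, or cumulatively without washing between increasing doses. Values are means of three to five separate experiments.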

Rattus norvegicus [2] = species: Rattus norvegicus; experiment: Compound was evaluated for in vitro uterotonic activity in the absence of magnesium ions in female wistar rats; assay type: functional; details: for Kb: read-out: pA2 (converted)
Procedure, shortened: (§3)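 Uterus from Wistar females estrogenized 48 h beforehand, tested in vitro in the absence of magnesium ions. Synthetic oxytocin was the standard. Dose–response curves built from single additions, or cumulatively without washing between increasing doses. Values are means of three to five separate experiments.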

Rattus norvegicus [3] = species: Rattus norvegicus; experiment: Compound was evaluated for antidiuretic activity with t1/2 of 200 min in male rats by modified Burn test; assay type: functional, Urine
Rattus norvegicus [4] = species: Rattus norvegicus; experiment: Compound was evaluated for antidiuretic activity with t1/2 of 60 in male rats by modified Burn test; assay type: functional, Urine
Rattus norvegicus [5] = species: Rattus norvegicus; experiment: as §1; assay type: functional, organism-based; details: read-out: pA2 (converted); procedure, shortened: as §2
Rattus norvegicus [6] = species: Rattus norvegicus; experiment: Compound was evaluated for antidiuretic activity with t1/2 of 60 min in male rats by modified Burn test; range is 750-900; assay type: functional, Urine
Rattus norvegicus [7] = species: Rattus norvegicus; experiment: Compound was evaluated for antidiuretic activity with t1/2 of 60 min in male rats by modified Burn test; range is 1300-1745; assay type: functional, Urine
Rattus norvegicus [8] = species: Rattus norvegicus; experiment: Compound was evaluated for vasopressor activity in phenoxybenzamine-treated male rats; range is 346-370; assay type: functional; procedure, shortened: as §2
Rattus norvegicus [9] = species: Rattus norvegicus; experiment: Compound was evaluated for in vitro uterotonic activity in the absence of magnesium ions in female wistar rats; range is 27-63; assay type: functional; procedure, shortened: as §3
Rattus norvegicus [10] = species: Rattus norvegicus; experiment: Compound was evaluated for antidiuretic activity with t1/2 of 60 min in male rats by modified Burn test; range is 114-257; assay type: functional, Urine
Rattus norvegicus [11] = species: Rattus norvegicus; experiment: Compound was evaluated for in vitro uterotonic activity in the absence of magnesium ions in female wistar rats; range is 1.5-5.1; assay type: functional; procedure, shortened: as §3
Rattus norvegicus [12] = species: Rattus norvegicus; experiment: Compound was evaluated for antidiuretic activity with t1/2 of 60 min in male rats by modified Burn test; range is 800-50000; assay type: functional, Urine

Row | Compound | Activity (Rattus norvegicus [1]) [IU/mg] | Activity (Rattus norvegicus [2]) [IU/mg] | Activity (Rattus norvegicus [3]) [IU/mg] | Activity (Rattus norvegicus [4]) [IU/mg] | Kb (Rattus norvegicus [2]) [nM] | further results
1 | CC(C)[C@H](NC(=O)C1(NC(=O)[C@H](Cc2ccc(O)cc2)NC(=O)CCS)CCCCC1)C(=O)N[C@@H](CC(N)=O)C(=O)N[C@@H](CS)C(=O)N1CCC[C@H]1C(=O)N[C@H](CCCN=C(N)N)C(=O)NCC(N)=O | 0 | 0 | 4500 | 450 |  | 
2 | NC(=O)CC[C@H](NC(=O)[C@H](Cc1ccccc1)NC(=O)[C@H](Cc1ccc(O)cc1)NC(=O)CC1(S)CCCCC1)C(=O)N[C@@H](CC(N)=O)C(=O)N[C@@H](CS)C(=O)N1CCC[C@H]1C(=O)N[C@@H](CCCN=C(N)N)C(=O)NCC(N)=O ({Cyclohexylacetyl(1-SH)}-YFQNCPRG-NH2) |  |  |  | 0.03 |  | Kb (Rattus norvegicus [5]): 4.47 nM
3 | CC(C)[C@H](NC(=O)C1(NC(=O)[C@H](Cc2ccc(O)cc2)NC(=O)[C@@H](N)CS)CCCCC1)C(=O)N[C@@H](CC(N)=O)C(=O)N[C@@H](CS)C(=O)N1CCC[C@H]1C(=O)N[C@@H](CCCN=C(N)N)C(=O)NCC(N)=O (H-CY[Ac6c]VNCPRG-NH2) | 0 | 0 |  | <0.4 |  | 
4 | NC(=O)CC[C@H](NC(=O)[C@H](Cc1ccccc1)NC(=O)C1(NC(=O)[C@@H](N)CS)CCCCC1)C(=O)N[C@@H](CC(N)=O)C(=O)N[C@@H](CS)C(=O)N1CCC[C@H]1C(=O)N[C@@H](CCCN=C(N)N)C(=O)NCC(N)=O | 56.6 |  | ~9300 |  | ~2510 | Activity (Rattus norvegicus [6]): <900 IU/mg
5 | CC(C)[C@H](NC(=O)[C@H](Cc1ccccc1)NC(=O)C1(NC(=O)CCS)CCCCC1)C(=O)N[C@@H](CC(N)=O)C(=O)N[C@@H](CS)C(=O)N1CCC[C@H]1C(=O)N[C@H](CCCN=C(N)N)C(=O)NCC(N)=O |  |  | ~50000 | ~4500 | 15.5 | Kb (Rattus norvegicus [5]): 724 nM
6 | NC(=O)CC[C@H](NC(=O)[C@H](Cc1ccccc1)NC(=O)C1(NC(=O)CCS)CCCCC1)C(=O)N[C@@H](CC(N)=O)C(=O)N[C@@H](CS)C(=O)N1CCC[C@H]1C(=O)N[C@H](CCCN=C(N)N)C(=O)NCC(N)=O |  | 0.31 | ~50000 | ~4500 | 316 | 
7 | NC(=O)CC[C@H](NC(=O)C1(NC(=O)[C@H](Cc2ccc(O)cc2)NC(=O)[C@@H](N)CS)CCCCC1)C(=O)N[C@@H](CC(N)=O)C(=O)N[C@@H](CS)C(=O)N1CCC[C@H]1C(=O)N[C@@H](CCCN=C(N)N)C(=O)NCC(N)=O | 0.24 | 0 | ~1.4 | ~0.1 |  | 
8 | NC(=O)CC[C@H](NC(=O)C1(NC(=O)[C@H](Cc2ccc(O)cc2)NC(=O)[C@@H](N)CS)CCCCC1)C(=O)N[C@@H](CC(N)=O)C(=O)N[C@@H](CS)C(=O)N1CCC[C@H]1C(=O)N[C@H](CCCN=C(N)N)C(=O)NCC(N)=O | 0 | 0 | ~1.4 | ~0.1 |  | 
9 | NC(=O)CC[C@H](NC(=O)C1(NC(=O)[C@H](Cc2ccc(O)cc2)NC(=O)CCS)CCCCC1)C(=O)N[C@@H](CC(N)=O)C(=O)N[C@@H](CS)C(=O)N1CCC[C@H]1C(=O)N[C@H](CCCN=C(N)N)C(=O)NCC(N)=O | 0 | 0 |  | <4 |  | 
10 | NC(=O)CC[C@H](NC(=O)[C@H](Cc1ccccc1)NC(=O)[C@H](Cc1ccc(O)cc1)NC(=O)CCS)C(=O)N[C@@H](CC(N)=O)C(=O)N[C@@H](CS)C(=O)N1CCC[C@H]1C(=O)N[C@@H](CCCN=C(N)N)C(=O)NCC(N)=O |  |  |  |  |  | Activity (Rattus norvegicus [7]): <1745 IU/mg; Activity (Rattus norvegicus [8]): <370 IU/mg; Activity (Rattus norvegicus [9]): <63 IU/mg
11 | NC(=O)CC[C@H](NC(=O)[C@H](Cc1ccccc1)NC(=O)C1(NC(=O)CC2(S)CCCCC2)CCCCC1)C(=O)N[C@@H](CC(N)=O)C(=O)N[C@@H](CS)C(=O)N1CCC[C@H]1C(=O)N[C@@H](CCCN=C(N)N)C(=O)NCC(N)=O |  |  | ~1.4 | ~0.1 | 46.8 | Kb (Rattus norvegicus [5]): 55 nM
12 | CC(C)[C@H](NC(=O)[C@H](Cc1ccccc1)NC(=O)C1(NC(=O)[C@@H](N)CS)CCCCC1)C(=O)N[C@@H](CC(N)=O)C(=O)N[C@@H](CS)C(=O)N1CCC[C@H]1C(=O)N[C@@H](CCCN=C(N)N)C(=O)NCC(N)=O (H-C[Ac6c]FVNCPRG-NH2) | 0.9 |  | ~23000 | ~2300 | 126 | 
13 | NC(=O)CC[C@H](NC(=O)[C@H](Cc1ccccc1)NC(=O)[C@H](Cc1ccc(O)cc1)NC(=O)[C@@H](N)CS)C(=O)N[C@@H](CC(N)=O)C(=O)N[C@@H](CS)C(=O)N1CCC[C@H]1C(=O)N[C@H](CCCN=C(N)N)C(=O)NCC(N)=O | 4.1 | 0.4 |  |  |  | Activity (Rattus norvegicus [10]): <257 IU/mg
14 | NC(=O)CC[C@H](NC(=O)[C@H](Cc1ccccc1)NC(=O)C1(NC(=O)CCS)CCCCC1)C(=O)N[C@@H](CC(N)=O)C(=O)N[C@@H](CS)C(=O)N1CCC[C@H]1C(=O)N[C@@H](CCCN=C(N)N)C(=O)NCC(N)=O | 17.2 | 0.71 | ~50000 | ~4500 | 794 | 
15 | NC(=O)CC[C@H](NC(=O)[C@H](Cc1ccccc1)NC(=O)C1(NC(=O)CC2(S)CCCCC2)CCCCC1)C(=O)N[C@@H](CC(N)=O)C(=O)N[C@@H](CS)C(=O)N1CCC[C@H]1C(=O)N[C@H](CCCN=C(N)N)C(=O)NCC(N)=O |  |  |  | <4 | 47.9 | Kb (Rattus norvegicus [5]): 234 nM
16 | CC(C)[C@H](NC(=O)[C@H](Cc1ccccc1)NC(=O)[C@H](Cc1ccc(O)cc1)NC(=O)[C@@H](N)CS)C(=O)N[C@@H](CC(N)=O)C(=O)N[C@@H](CS)C(=O)N1CCC[C@H]1C(=O)N[C@@H](CCCN=C(N)N)C(=O)NCC(N)=O (H-CYFVNCPRG-NH2) | 32 |  |  | 738 |  | 
17 | NC(=O)CC[C@H](NC(=O)C1(NC(=O)[C@H](Cc2ccc(O)cc2)NC(=O)CCS)CCCCC1)C(=O)N[C@@H](CC(N)=O)C(=O)N[C@@H](CS)C(=O)N1CCC[C@H]1C(=O)N[C@@H](CCCN=C(N)N)C(=O)NCC(N)=O | 0.34 | <0.04 | ~25 | ~0.8 |  | 
18 | NC(=O)CC[C@H](NC(=O)[C@H](Cc1ccccc1)NC(=O)[C@H](Cc1ccc(O)cc1)NC(=O)CCS)C(=O)N[C@@H](CC(N)=O)C(=O)N[C@@H](CS)C(=O)N1CCC[C@H]1C(=O)N[C@H](CCCN=C(N)N)C(=O)NCC(N)=O |  |  |  |  |  | Activity (Rattus norvegicus [11]): <5.1 IU/mg; Activity (Rattus norvegicus [12]): <50000 IU/mg
19 | N=C(N)NCCC[C@H](NC(=O)[C@@H]1CCCN1C(=O)[C@@H]1CSSC[C@H](N)C(=O)N[C@@H](Cc2ccc(O)cc2)C(=O)N[C@@H](Cc2ccccc2)C(=O)N[C@@H](CCC(N)=O)C(=O)N[C@@H](CC(N)=O)C(=O)N1)C(=O)NCC(N)=O [VASOPRESSIN] | 412 | 17 |  | 465 |  | 
20 | NC(=O)CC[C@H](NC(=O)[C@H](Cc1ccccc1)NC(=O)C1(NC(=O)[C@@H](N)CS)CCCCC1)C(=O)N[C@@H](CC(N)=O)C(=O)N[C@@H](CS)C(=O)N1CCC[C@H]1C(=O)N[C@H](CCCN=C(N)N)C(=O)NCC(N)=O |  |  | ~9300 |  | ~2000 | Activity (Rattus norvegicus [6]): <900 IU/mg; Kb (Rattus norvegicus [5]): ~1580 nM
21 | CC(C)[C@H](NC(=O)C1(NC(=O)[C@H](Cc2ccc(O)cc2)NC(=O)CC2(S)CCCCC2)CCCCC1)C(=O)N[C@@H](CC(N)=O)C(=O)N[C@@H](CS)C(=O)N1CCC[C@H]1C(=O)N[C@@H](CCCN=C(N)N)C(=O)NCC(N)=O ({Cyclohexylacetyl(1-SH)}-Y[Ac6c]VNCPRG-NH2) | 0 |  |  | <4 | ≥ 1000 | 
